# ChEMBL document CHEMBL2146438, “Radiolabeled cyclosaligenyl monophosphates of 5-iodo-2'-deoxyuridine, 5-iodo-3'-fluoro-2',3'-dideoxyuridine, and 3'-fluorothymidine for molecular radiotherapy of cancer: synthesis and biological evaluation” (J Med Chem, 2012)
# Active and inactive are the calls of the source. The calls are words filed in the database; no cut-off is given here.
# Key:
# Cholinesterase = Cholinesterase (Homo sapiens, UniProt P06276); assay: Inhibition of human BChE after 30 mins by microplate reader method
# Sequence of Cholinesterase (P06276 whole entry): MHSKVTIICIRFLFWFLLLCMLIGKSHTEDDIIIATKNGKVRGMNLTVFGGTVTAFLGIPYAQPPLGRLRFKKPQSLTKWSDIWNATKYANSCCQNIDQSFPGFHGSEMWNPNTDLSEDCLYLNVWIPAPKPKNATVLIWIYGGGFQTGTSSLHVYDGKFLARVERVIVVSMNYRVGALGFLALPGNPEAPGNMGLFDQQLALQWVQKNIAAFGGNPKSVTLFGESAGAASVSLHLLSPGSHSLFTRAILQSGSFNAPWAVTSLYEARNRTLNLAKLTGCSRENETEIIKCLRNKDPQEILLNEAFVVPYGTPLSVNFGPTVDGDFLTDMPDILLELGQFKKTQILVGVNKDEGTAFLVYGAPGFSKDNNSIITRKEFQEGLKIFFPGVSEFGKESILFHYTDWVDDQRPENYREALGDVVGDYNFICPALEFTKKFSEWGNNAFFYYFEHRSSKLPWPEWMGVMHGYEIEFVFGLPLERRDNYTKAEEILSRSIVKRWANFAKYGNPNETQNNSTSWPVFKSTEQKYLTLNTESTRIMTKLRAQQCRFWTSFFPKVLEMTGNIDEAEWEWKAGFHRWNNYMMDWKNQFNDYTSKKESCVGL
# [1] = Cellular uptake in human OVCAR3 cell cytoplasm assessed as per 10^3 cells after 1 hr by gamma counting; format: ADME, cell-based; details: ovcar-3, 1 h
# In short: (§1)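 OVCAR-3 cells incubated 1 h with 55.5 (0.04) kBq/mL 125I-labelled agent (diastereomer mixtures or resolved slow isomers); fractionated either immediately or after 24 h further growth in fresh nonradioactive medium; 125I in cytoplasm and nucleus counted as cpm/10^3 cells with std dev.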
# [2] = Cellular uptake in human OVCAR3 cell cytoplasm assessed as per 10^3 cells after 24 hrs by gamma counting; format: ADME, cell-based; details: ovcar-3, 24 h; in short: as §1
# [3] = Cellular uptake in human OVCAR3 cell nucleus assessed as per 10^3 cells after 1 hr by gamma counting; format: ADME, cell-based; details: ovcar-3, 1 h; in short: as §1
# [4] = Cellular uptake in human OVCAR3 cell nucleus assessed as per 10^3 cells after 24 hrs by gamma counting; format: ADME, cell-based; details: ovcar-3, 24 h; in short: as §1
# [5] = Cellular uptake in human OVCAR3 cytoplasm at 55.5 kBq/mL incubated for 1 hr followed by compound wash out measured after 24 hrs by gamma counting; format: ADME, cell-based; details: ovcar-3, 1 h; in short: as §1
# Nucleic Acid [6] = assay: Binding affinity to human U87MG cell DNA at 27.3 kBq/mL incubated for 24 hrs followed by compound wash out measured after 144 hrs by gamma counting; format: nucleic-acid assay; details: U-87MG ATCC, tested as the 125I-labelled form
# In short: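 U-87 MG cells treated 24 h with 27.3 kBq/mL 125I-labelled agent, then grown a further 144 h in fresh medium; 125I retained in DNA counted.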
# Nucleic Acid [7] = assay: Binding affinity to human U87MG cell DNA at 185 kBq/mL after 120 hrs by gamma counting; format: nucleic-acid assay; details: U-87MG ATCC, tested as the 125I-labelled form
# In short: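 U-87 MG glioblastoma cells exposed continuously to 185 kBq/mL 125I-labelled agent for 120 h; DNA isolated and DNA-associated 125I counted.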
# Nucleic Acid [8] = assay: Binding affinity to human U87MG cell DNA at 19.6 kBq/mL after 40 hrs by gamma counting; format: nucleic-acid assay; details: U-87MG ATCC, tested as the 125I-labelled form
# In short: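 U-87 MG cells incubated 40 h with 19.6 kBq/mL 125I-labelled agent; 125I in DNA measured (genomic tips DNA isolation), expressed as mBq 125I/cell.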
# U-87MG ATCC [9] = assay: Cytotoxicity against human U87MG cells assessed as cell death at 18.5 kBq/mL after 8 weeks by clonogenic assay; format: functional, cell-based; details: tested as the 125I-labelled form
# In short: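 U-87 MG cells treated 24 h with increasing 125I agent concentrations, then grown in fresh medium; colony formation followed up to eight weeks versus vehicle-treated controls.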
# [10] = Chemical stability of the compound in phosphate buffer at pH 7.3; format: physicochemical
# [11] = Half life of the compound in phosphate buffer at pH 7.3; format: physicochemical
# [12] = Cytotoxicity against human LS 174T cells assessed as colony formation at 114.5 kBq/mL incubated for 4 hrs measured after 21 days by clonogenic assay; format: functional, LS174T
# In short: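 LS 174T cells exposed 4 h to 114.5 kBq/mL 125I agent, cultured 24 h in nonradioactive medium, then harvested and plated; colonies counted after 21 days; surviving fraction = treated colonies / untreated control colonies.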
# LS174T [13] = assay: Cytotoxicity against human LS 174T cells assessed as colony formation at 185 kBq/mL after 4 hrs by clonogenic assay relative to control; format: functional, cell-based; details: tested as the 125I-labelled form
# In short: (§2)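 LS 174T cells exposed 4 h to 185 kBq/mL 125I agent, harvested immediately and plated for clonogenic survival (relative to untreated controls); 125I retained in nuclear DNA measured as mBq/cell.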
# LS174T [14] = assay: Cytotoxicity against human LS 174T cells assessed as incorporation of radioisotope at 185 kBq/mL after 4 hrs by gamma counting; format: functional, cell-based; details: tested as the 125I-labelled form; in short: as §2
# U-87MG ATCC [15] = assay: Cytotoxicity against human U87MG cells at 4.76 kBq/mL assessed as cell survival incubated for 1 hr followed by compound wash out measured after 24 hrs by clonogenic assay; format: functional, cell-based; details: tested as the 125I-labelled form
# In short: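 U-87 MG cells treated 1 h with 4.76 kBq/mL 125I agent, then plated immediately or grown 24 h in fresh medium before clonogenic assay; surviving fraction relative to untreated control colonies.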
compound,measurement,setting,value
Cc1cn([C@H]2C[C@H](O)[C@@H](COP3(=O)OCc4c(F)c(C(C)(C)C)cc(C(C)(C)C)c4O3)O2)c(=O)[nH]c1=O (stereo in doubt; form 1),IC50,Cholinesterase,23.6 µM
O=c1[nH]c(=O)n([C@H]2C[C@H](O)[C@@H](COP3(=O)OCc4ccccc4O3)O2)cc1[125I] (stereo in doubt; 6b),Drug uptake,[1]; 1 h,20.2 cpm
same,Drug uptake,[2]; 24 h,7.3 cpm
same,Drug uptake,[3]; 1 h,5.7 cpm
same,Drug uptake,[4]; 24 h,39.4 cpm
same,Drug uptake,[5],Active
Cc1cn([C@H]2C[C@H](O)[C@@H](COP3(=O)OCc4c(F)c(C(C)(C)C)cc(C(C)(C)C)c4O3)O2)c(=O)[nH]c1=O (stereo in doubt; form 2),IC50,Cholinesterase,0.376 µM
CC(C)(C)c1cc(C(C)(C)C)c2c(c1F)COP(=O)(OC[C@H]1O[C@@H](n3cc([125I])c(=O)[nH]c3=O)C[C@@H]1O)O2 (stereo in doubt; 8b),Drug uptake,[1]; 1 h,88.3 cpm
same,Drug uptake,[2]; 24 h,3.2 cpm
same,Drug uptake,[3]; 1 h,7.9 cpm
same,Drug uptake,[4]; 24 h,92.2 cpm
same,Drug uptake,[5],> 230%
O=c1[nH]c(=O)n([C@H]2C[C@H](O)[C@@H](COP3(=O)OCc4ccccc4O3)O2)cc1I (stereo in doubt; form 4),Activity,Nucleic Acid [6],Active
same,Activity,Nucleic Acid [7],Active
same,Activity,Nucleic Acid [8],Active
same,Activity,U-87MG ATCC [9],Active
Cc1cn([C@H]2C[C@H](F)[C@@H](COP3(=O)OCc4c(F)c(C(C)(C)C)cc(C(C)(C)C)c4O3)O2)c(=O)[nH]c1=O (stereo in doubt; form 1),IC50,Cholinesterase,0.203 µM
O=c1[nH]c(=O)n([C@H]2C[C@H](O)[C@@H](COP3(=O)OCc4ccccc4O3)O2)cc1[125I] (stereo in doubt; form 2),K,[10],1.52 ×10⁻³ /min
same,t1/2,[11],7.6 h
same,Activity,[12],38%
same,Drug uptake,[1]; 1 h,14.8 cpm
same,Drug uptake,[2]; 24 h,6 cpm
same,Drug uptake,[3]; 1 h,4.9 cpm
same,Drug uptake,[4]; 24 h,31.3 cpm
CC(C)(C)c1cc(C(C)(C)C)c2c(c1F)COP(=O)(OC[C@H]1O[C@@H](n3cc([125I])c(=O)[nH]c3=O)C[C@@H]1F)O2 (stereo in doubt; form 2),K,[10],2.24 ×10⁻⁴ /min
same,t1/2,[11],51.5 h
Cc1cccc2c1OP(=O)(O[C@H]1C[C@H](n3cc([125I])c(=O)[nH]c3=O)O[C@@H]1CO)OC2 (some centres undefined),Drug uptake,[1],6.2 cpm
same,Drug uptake,[2],1.4 cpm
same,Drug uptake,[3],2 cpm
same,Drug uptake,[4],15.7 cpm
CC(C)(C)c1cc(C(C)(C)C)c2c(c1F)COP(=O)(OC[C@H]1O[C@@H](n3cc(I)c(=O)[nH]c3=O)C[C@@H]1F)O2 (stereo in doubt; form 2),K,[10],2.22 ×10⁻⁴ /min
same,t1/2,[11],52 h
same,IC50,Cholinesterase,0.0198 µM
Cc1cccc2c1OP(=O)(O[C@H]1C[C@H](n3cc(I)c(=O)[nH]c3=O)O[C@@H]1CO)OC2 (stereo in doubt; form 2),K,[10],8.13 ×10⁻⁴ /min
same,t1/2,[11],14.2 h
Cc1cccc2c1OP(=O)(OC[C@H]1O[C@@H](n3cc(I)c(=O)[nH]c3=O)C[C@@H]1O)OC2 (stereo in doubt; form 4),Activity,LS174T [13],Active
same,Activity,LS174T [14],Active
CC(C)(C)c1cc(C(C)(C)C)c2c(c1F)COP(=O)(O[C@H]1C[C@H](n3cc(I)c(=O)[nH]c3=O)O[C@@H]1CO)O2 (stereo in doubt; form 1),K,[10],7.66 ×10⁻⁴ /min
same,t1/2,[11],15.1 h
O=c1[nH]c(=O)n([C@H]2C[C@H](O)[C@@H](COP3(=O)OCc4ccccc4O3)O2)cc1I (stereo in doubt; form 2),IC50,Cholinesterase,0.0092 µM
Cc1cccc2c1OP(=O)(OC[C@H]1O[C@@H](n3cc(I)c(=O)[nH]c3=O)C[C@@H]1O)OC2 (stereo in doubt; form 1),IC50,Cholinesterase,> 7000 µM
CC(C)(C)c1cc(C(C)(C)C)c2c(c1F)COP(=O)(O[C@H]1C[C@H](n3cc([125I])c(=O)[nH]c3=O)O[C@@H]1CO)O2 (some centres undefined),Drug uptake,[1],62.5 cpm
same,Drug uptake,[2],2.7 cpm
same,Drug uptake,[3],4.3 cpm
same,Drug uptake,[4],66.7 cpm
CC(C)(C)c1cc(C(C)(C)C)c2c(c1F)COP(=O)(OC[C@H]1O[C@@H](n3cc(I)c(=O)[nH]c3=O)C[C@@H]1O)O2 (stereo in doubt; form 2),K,[10],1.88 ×10⁻⁴ /min
same,t1/2,[11],61.5 h
same,IC50,Cholinesterase,0.0501 µM
O=c1[nH]c(=O)n([C@H]2C[C@H](OP3(=O)OCc4ccccc4O3)[C@@H](COP3(=O)OCc4ccccc4O3)O2)cc1[125I] (some centres undefined),Drug uptake,[1],97.6 cpm
same,Drug uptake,[2],37.3 cpm
same,Drug uptake,[3],6.4 cpm
same,Drug uptake,[4],18.1 cpm
O=c1[nH]c(=O)n([C@H]2C[C@H](OP3(=O)OCc4ccccc4O3)[C@@H](CO)O2)cc1I (stereo in doubt; form 2),K,[10],1.64 ×10⁻³ /min
same,t1/2,[11],7.1 h
Cc1cn([C@H]2C[C@H](F)[C@@H](COP3(=O)OCc4c(F)c(C(C)(C)C)cc(C(C)(C)C)c4O3)O2)c(=O)[nH]c1=O (stereo in doubt; form 2),IC50,Cholinesterase,0.0426 µM
Cc1cccc2c1OP(=O)(OC[C@H]1O[C@@H](n3cc([125I])c(=O)[nH]c3=O)C[C@@H]1OP1(=O)OCc3cccc(C)c3O1)OC2 (some centres undefined),Drug uptake,[1],97.1 cpm
same,Drug uptake,[2],13.4 cpm
same,Drug uptake,[3],6 cpm
same,Drug uptake,[4],24.5 cpm
Cc1cccc2c1OP(=O)(OC[C@H]1O[C@@H](n3cc(I)c(=O)[nH]c3=O)C[C@@H]1O)OC2 (stereo in doubt; form 2),IC50,Cholinesterase,0.0612 µM
Cc1cccc2c1OP(=O)(O[C@H]1C[C@H](n3cc(I)c(=O)[nH]c3=O)O[C@@H]1CO)OC2 (stereo in doubt; form 1),K,[10],9.46 ×10⁻⁴ /min
same,t1/2,[11],12.2 h
Cc1cccc2c1OP(=O)(OC[C@H]1O[C@@H](n3cc(I)c(=O)[nH]c3=O)C[C@@H]1O)OC2 (stereo in doubt; form 3),Activity,LS174T [14],Active
O=c1[nH]c(=O)n([C@H]2C[C@H](OP3(=O)OCc4ccccc4O3)[C@@H](CO)O2)cc1[125I] (some centres undefined),Drug uptake,[1],7.2 cpm
same,Drug uptake,[2],2.7 cpm
same,Drug uptake,[3],2.1 cpm
same,Drug uptake,[4],30.2 cpm
CC(C)(C)c1cc(C(C)(C)C)c2c(c1F)COP(=O)(OC[C@H]1O[C@@H](n3cc(I)c(=O)[nH]c3=O)C[C@@H]1O)O2 (stereo in doubt; form 1),K,[10],2.41 ×10⁻⁴ /min
same,t1/2,[11],47.9 h
O=c1[nH]c(=O)n([C@H]2C[C@H](O)[C@@H](COP3(=O)OCc4ccccc4O3)O2)cc1I (stereo in doubt; form 1),IC50,Cholinesterase,1.28 µM
CC(C)(C)c1cc(C(C)(C)C)c2c(c1F)COP(=O)(OC[C@H]1O[C@@H](n3cc(I)c(=O)[nH]c3=O)C[C@@H]1F)O2 (stereo in doubt),Activity,U-87MG ATCC [15],inactive
Cc1cccc2c1OP(=O)(OC[C@H]1O[C@@H](n3cc([125I])c(=O)[nH]c3=O)C[C@@H]1O)OC2 (stereo in doubt; form 2),K,[10],4.63 ×10⁻⁴ /min
same,t1/2,[11],25 h
same,Drug uptake,[1]; 1 h,13 cpm
same,Drug uptake,[2]; 24 h,1.8 cpm
same,Drug uptake,[3]; 1 h,5.4 cpm
same,Drug uptake,[4]; 24 h,29.3 cpm
CC(C)(C)c1cc(C(C)(C)C)c2c(c1F)COP(=O)(OC[C@H]1O[C@@H](n3cc(I)c(=O)[nH]c3=O)C[C@@H]1F)O2 (stereo in doubt; form 1),K,[10],2.92 ×10⁻⁴ /min
same,t1/2,[11],39.6 h
same,IC50,Cholinesterase,0.549 µM
O=c1[nH]c(=O)n([C@H]2C[C@H](O)[C@@H](COP3(=O)OCc4ccccc4O3)O2)cc1I (stereo in doubt; form 3),Activity,U-87MG ATCC [9],Active
Cc1cccc2c1OP(=O)(OC[C@H]1O[C@@H](n3cc([125I])c(=O)[nH]c3=O)C[C@@H]1O)OC2 (stereo in doubt; 7b),Drug uptake,[1]; 1 h,11.7 cpm
same,Drug uptake,[2]; 24 h,1.6 cpm
same,Drug uptake,[3]; 1 h,4.5 cpm
same,Drug uptake,[4]; 24 h,25.9 cpm
same,Drug uptake,[5],Active
CC(C)(C)c1cc(C(C)(C)C)c2c(c1F)COP(=O)(OC[C@H]1O[C@@H](n3cc(I)c(=O)[nH]c3=O)C[C@@H]1O)O2 (stereo in doubt; form 3),IC50,Cholinesterase,1.14 µM
O=c1[nH]c(=O)n([C@H]2C[C@H](OP3(=O)OCc4ccccc4O3)[C@@H](CO)O2)cc1I (stereo in doubt; form 1),K,[10],2.05 ×10⁻³ /min
same,t1/2,[11],5.3 h
